The text below walks through data of article PMC10008514 (Chemical communications (Cambridge, England), 2023).

The term IC50 denotes the concentration that gives 50% inhibition. What is called Ki is the dissociation constant of the complex between target and ligand, obtained from inhibition or displacement.

Series [1] deals with human carbonic anhydrase II (hCAII) (Homo sapiens, UniProt P00918). Briefly: hCAII inhibition assay. Type of series: biochemical.
For series [2], the target named is T1, matrix metalloproteinase-2 (MMP-2) (Homo sapiens, UniProt P08253).
T1 sequence (P08253 110-660): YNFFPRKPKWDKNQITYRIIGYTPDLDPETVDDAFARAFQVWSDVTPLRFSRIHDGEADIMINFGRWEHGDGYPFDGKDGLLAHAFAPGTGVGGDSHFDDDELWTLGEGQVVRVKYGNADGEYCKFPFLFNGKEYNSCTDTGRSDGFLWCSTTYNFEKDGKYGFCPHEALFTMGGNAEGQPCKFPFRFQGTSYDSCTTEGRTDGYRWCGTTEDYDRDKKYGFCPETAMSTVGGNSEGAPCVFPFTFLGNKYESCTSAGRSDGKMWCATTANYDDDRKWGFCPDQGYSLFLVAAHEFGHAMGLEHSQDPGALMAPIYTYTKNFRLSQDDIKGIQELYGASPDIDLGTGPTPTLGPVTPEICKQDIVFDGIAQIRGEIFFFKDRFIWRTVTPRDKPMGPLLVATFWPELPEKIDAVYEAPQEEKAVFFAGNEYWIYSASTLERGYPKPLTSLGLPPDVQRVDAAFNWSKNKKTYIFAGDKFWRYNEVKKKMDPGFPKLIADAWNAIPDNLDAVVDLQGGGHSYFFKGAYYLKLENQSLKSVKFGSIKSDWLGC
Put plainly: MMP-2 inhibition assay. Type of series: biochemical.

Series [3] can be described thus: Reaction with L-cysteine methyl ester. It is filed as physicochemical. The settings on record: equimolar 13, 24 h, 10% acetonitrile 90% water, pH 7.4, 1.25 mM. An outline of the steps: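 Test compound and L-cysteine methyl ester were mixed in equimolar amounts at a final concentration of 1.25 mM. The solvent was 10% acetonitrile and 90% water at pH 7.4. The mixture was incubated for 24 h before analysis.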

A short description of the next series: Reactivity with DTNB. The settings on record: compound:DTNB 1:10, incubation 90 min, absorbance 412 nm. It is filed as physicochemical.
In a further series the target is hCAII. Particulars: read-out: Ki hCAII; reported inhibitor; cited from earlier work.

“Also recorded” adds a separate entry of the source. Where two headings read alike, the source gives them in different places.

Turning to `S=C1Cc2ccccc2N1` [Compound 5, 2-indolinethione], the IC50 turned out to be 3.42 ± 0.34 µM in series [1] and 76.6 ± 4.26 µM in series [2]. Further, the “Reactivity with L-cysteine methyl ester (13), disulfide formation by HPLC” value (shortened to “Reactivity with L-cysteine methyl ester”) in series [3] is “stable in the presence of 13”.
In the case of `S=c1[nH]c2ccccc2o1` [Compound 1, benzo[d]oxazole-2-(3H)-thione], the half-maximal inhibitory concentration (IC50) is over 200 µM in series [1] (read-out: IC50 hCAII, ± 95% confidence interval) and over 200 µM in series [2] (read-out: IC50 MMP-2, ± 95% confidence interval). For the same molecule, the “IC50 hCAII” value in series [1] (± 95% confidence interval) is “not active”. Also, the “Percent reactivity (conversion) with DTNB” value (“Percent reactivity” for short) in the series “Reactivity with DTNB” is given as “most stable compounds”. The Ki at hCAII was 0.97 µM. Further, the “Reactivity with L-cysteine methyl ester” value in series [3] is “most stable compounds”.
For `C[C@H](CS)C(=O)N1CCC[C@H]1C(=O)O` [Compound 12, captopril], the “Percent reactivity” value in “Reactivity with DTNB” is “essentially quantitative conversion; also recorded: essential quantitative disulfide formation”.
Turning to `Oc1ccccc1S` [Compound 11, 2-mercaptophenol, reference compound], the IC50 is 19.4 ± 5.15 µM in series [1] and over 200 µM in series [2]. Besides, the “Percent reactivity” value in the series “Reactivity with DTNB” is reported as “essentially quantitative conversion; also recorded: essential quantitative disulfide formation”. For the same molecule, on hCAII, the inhibitory constant (Ki) is 0.63 µM. The “Reactivity with L-cysteine methyl ester” value in series [3] was “generate disulfide products with 13”.
